This note sets out measurements from ChEMBL document CHEMBL5331136, “Design, Synthesis, and Biological Evaluation of Novel Spiro Imidazobenzodiazepines to Identify Improved Inhaled Bronchodilators” (J Med Chem, 2023).

Values after ≈ are worked out from the molar mass of the structure shown. Active and inactive are the calls of the source. No cut-off for these calls is given here. Where only a bound is given, the exact number is not on record here.

A short description of series [1]: Aqueous solubility of the compound at […] under shaking condition for 24 hrs by UV absorbance based analysis. The series is classed as physicochemical. Conditions: for solubility: buffer, 24 h; for solubility at 24 h: aqueous.
The next series has as its system HEK293. The series can be described thus: Cytotoxicity against HEK293 cells assessed as lethal dose measured after 18 hrs by CellTiter-Glo assay. The series is classed as functional. The note with it: Homo sapiens, read-out: LD50 (the source's name). In short, it runs like this: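 HEK293T cells grown in DMEM/high glucose with NEAA, HEPES, pen/strep, 10% heat-inactivated FBS. Plated 15,000 cells/well, then 4 h at 37 °C, 5% CO2. Compound added as 1:3 serial dilutions, top final concentration 300 µM. After 18 h, read luminescence by CellTiter-Glo. DMSO negative control, aminoketone positive control. Three independent experiments in quadruplicate, variable-slope nonlinear regression.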
A general note: In ATP-based viability assays light output follows the ATP content of the culture.

Series [2] deals with GABA-A receptor; anion channel (Rattus norvegicus) (UniProt O09028+P15431+P18506+P18508+P19969+P20236+P23574+P23576+P28471+P28473+P30191+P62813+P63079+P63138+Q91ZM7+Q9ES14). The series can be described thus: Displacement of [3H]flunitrazepam from GABAA receptor in rat brain extract at 10 uM relative to control. The series is classed as tissue-based.
The nature of series [3]: Metabolic stability in mouse liver S9 fraction assessed as parent compound remaining at 10 uM measured after 120 mins in presence of NADPH by LC-MS/MS analysis. The series is classed as ADME, subcellular. The note with it: read-out: Stability.
Series [4] in a line: Metabolic stability in mouse liver S9 fraction assessed as parent compound remaining at 10 uM measured after 120 mins in presence of UDP-glucuronic acid by LC-MS/MS analysis. The series is classed as ADME, subcellular. The note with it: read-out: Stability. In short, it runs like this: (§1)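 Liver S9 (human or mouse), protein 0.5 mg/mL, compound 10 µM (from 1 mM DMSO stock), phosphate buffer pH 7.4, […], alamethicin 0.0225 mg/mL final. Preincubated 5 min at 37 °C, then S9 added. Aliquots at 0 and 120 min quenched in cold methanol with 5 µM 4,5-diphenylimidazole internal standard. Parent remaining from LC-MS/MS peak-area ratio. Two independent assays in triplicate (n = 6).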

Series [5] can be described thus: Metabolic stability in human liver S9 fraction assessed as parent compound remaining at 10 uM measured after 120 mins in presence of NADPH by LC-MS/MS analysis. The series is classed as ADME, subcellular. Conditions: for remaining at 2 h, 10 µM: liver S9 fraction, read-out: Stability.
The nature of series [6]: Metabolic stability in human liver S9 fraction assessed as parent compound remaining at 10 uM measured after 120 mins in presence of UDP-glucuronic acid by LC-MS/MS analysis. Format: ADME, subcellular. The note with it: read-out: Stability. The method in brief:
as §1

Series [7] can be described thus: Inhibition of sensorimotor coordination in Swiss Webster mouse at 40 mg/kg, po measured after 10 to 30 mins by rotarod analysis. The series is classed as toxicity, organism-based. Conditions: in vivo, time 10-30 min. In short, it runs like this: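 Female Swiss Webster mice, 10 weeks old, trained on rotarod at 15 rpm for 3 min. Single oral gavage, 100 µL, in 2.5% PEG400/97.5% 2% HPMC. Tested 3 min at 10, 30 and 60 min after dosing; fall time recorded at second fall. n = 12, two-way repeated-measures ANOVA with Bonferroni posttest.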

Another series concerns Mus musculus. Description: Induction of bronchodilation in A/J mouse assessed as reduction in sRaw values at 7.2 mg/kg administered as nebulized compound. The series is classed as functional, organism-based. In short, it runs like this: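 Female A/J mice, no allergen sensitization, trained 5 days in a double-chamber plethysmograph while conscious. Compound nebulized in PBS at 7.2 mg/kg, then five nebulized methacholine challenges (in water). Each nebulization under 1 min, 3 min recording, 1 min pause. sRaw calculated per interval. n = 12, two-way repeated-measures ANOVA against vehicle.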

Series [8] addresses GABA-A receptor; anion channel. The series can be described thus: Displacement of [3H]flunitrazepam from GABAA receptor in rat brain extract. Format: tissue-based.
A further series concerns Trachea. The series can be described thus: Induction of smooth muscle relaxation in Hartley guinea pig trachea ring assessed as reduction in substance P induced smooth muscle constriction at 25 uM measured after 30 mins. The series is classed as functional, tissue-based. Conditions: Cavia porcellus.

For `O=C(O)c1ncn2c1C1(CCCC1)N=C(c1ccccc1F)c1cc(Br)ccc1-2`, the solubility in [1] came out at 46.7 mM (≈ 21200 µg/mL). Moreover, the CC50 in the series on HEK293 is more than 300 µM. Moreover, the Activity is 2% in [2] and “Non-Toxic” in [7]. Also, the remaining at 2 h, 10 µM in series [3] is 117%; in series [4], 92%; in [5], 114%; in series [6], 96%. Besides, in the series with Mus musculus, the outcome was inactive.
In [1], `CCC1N=C(c2ccccc2F)c2cc(Br)ccc2-n2cnc(C(=O)O)c21` (racemic) showed a solubility at 24 h of 77.6 mM (≈ 33200 µg/mL). Besides, in the series on HEK293, the CC50 is more than 300 µM. The Activity in [2] is 102%; in series [7] it was “Non-Toxic”. The compound further returned an IC50 in series [8] of 145 µM. Further, the remaining at 2 h, 10 µM in series [3] was found to be 108%; in series [4] it was 114%; in series [5], 119%; in series [6] it was 111%. For the same compound, in the series with Mus musculus, the result was Active.
In series [1], `O=C(O)c1ncn2c1C1(CC1)N=C(c1ccccc1F)c1cc(Cl)ccc1-2` came in with a solubility of 36.2 mM (≈ 13800 µg/mL). Moreover, in the series on HEK293, the CC50 was more than 300 µM. In addition, the Activity is 18% in series [2] and “Non-Toxic” in [7]. In addition, the remaining at 2 h, 10 µM in [3] was determined as 101%; in series [4], 98%; in series [5] it was 103%; in [6], 103%.
In [1], `O=C(O)c1ncn2c1C1(CC1)N=C(c1ccccc1F)c1cc(Br)ccc1-2` returned a solubility of 8.2 mM (≈ 3500 µg/mL). Also, the CC50 with HEK293 is more than 300 µM. Further, the Activity in series [2] was 97%; in series [7] it was “Non-Toxic”. In addition, the 50% inhibitory concentration (IC50) in [8] came out at 9 µM. Moreover, the remaining at 2 h, 10 µM in series [3] is 120%; in series [4], 90%; in [5] it was 104%; in series [6], 69%. Also, the result in the series with Trachea and in the series with Mus musculus was Active.
Regarding `O=C(O)c1ncn2c1C1(CC1)N=C(c1ccccc1F)c1ccccc1-2`, the solubility in series [1] was 15.1 mM (≈ 5240 µg/mL). Also, in the series on HEK293, the CC50 is more than 300 µM. The Activity in series [2] is 74%; in [7], “Non-Toxic”. In addition, the remaining at 2 h, 10 µM in series [3] stood at 108%; in series [4], 99%; in series [5] it was 106%; in series [6], 96%. Besides, the outcome with Trachea and in the series with Mus musculus was Active.
Take `CC1(C)N=C(c2ccccc2F)c2cc(Br)ccc2-n2cnc(C(=O)O)c21`: the solubility in series [1] is 4.4 mM (≈ 1880 µg/mL). Also, the CC50 in the series with HEK293 was more than 300 µM. For the same compound, the Activity is 74% in series [2] and “Non-Toxic” in [7]. Further, the remaining at 2 h, 10 µM in series [3] worked out at 106%; in series [4] it was 107%; in [5], 106%; in series [6] it was 111%. Moreover, in the series on Mus musculus, the result was inactive.
In series [1], `C#Cc1ccc2c(c1)C(c1ccccc1F)=NC1(CC1)c1c(C(=O)O)ncn1-2` came in with a solubility of 40.3 mM (≈ 15000 µg/mL). The CC50 with HEK293 is more than 300 µM. Further, the Activity is 55% in series [2] and “Non-Toxic” in series [7]. In addition, the remaining at 2 h, 10 µM in series [3] is 108%; in series [4] it was 113%; in series [5], 106%; in series [6], 93%. For the same compound, the outcome in the series with Trachea and in the series on Mus musculus was Active.
`O=C(O)c1ncn2c1C1(CCCCC1)N=C(c1ccccc1F)c1cc(Br)ccc1-2` came in with a solubility in series [1] of 46.9 mM (≈ 22000 µg/mL). Moreover, the CC50 in the series with HEK293 is more than 300 µM. The Activity was 24% in series [2] and “Non-Toxic” in series [7]. Besides, the remaining at 2 h, 10 µM in series [3] is 111%; in series [4], 78%; in [5], 107%; in series [6] it was 106%. In addition, the outcome with Trachea was Active. Also, the result in the series on Mus musculus was inactive.
For `O=C(O)c1ncn2c1C1(CCC1)N=C(c1ccccc1F)c1cc(Br)ccc1-2`, in series [1], the solubility stood at 58.7 mM (≈ 25800 µg/mL). Moreover, the CC50 in the series on HEK293 is more than 300 µM. The Activity in [2] was 59%; in series [7], “Non-Toxic”. Moreover, the IC50 in [8] came out at 1830 µM. For the same compound, the remaining at 2 h, 10 µM in series [3] came out at 90%; in series [4] it was 91%; in series [6] it was 113%. In series [5] (s9, 2 h, 10 µM), the Stability was 122%. In the series with Mus musculus, the result was inactive.
In turn, `CCC1N=C(c2ccccc2F)c2cc(Br)ccc2NC1=O` (racemic) registered a solubility at 24 h in [1] of 0.397 mM (≈ 143 µg/mL). For the same compound, the CC50 in the series with HEK293 was more than 150 µM. For the same compound, the Activity in [2] turned out to be 95%. Besides, in series [8], the IC50 was 134 µM.
On to `O=C(O)c1ncn2c1C1(CC1)N=C(c1ccccc1F)c1cc(C3CC3)ccc1-2`, for which the solubility in series [1] stood at 12.8 mM (≈ 4960 µg/mL). The CC50 in the series with HEK293 was more than 300 µM. Also, the Activity in series [2] is 58%; in series [7], “Non-Toxic”. The remaining at 2 h, 10 µM was found to be 102% in series [3], 95% in series [4], 107% in series [5] and 96% in series [6].
Compound `CCOC(=O)c1ncn2c1C(CC)N=C(c1ccccc1F)c1cc(Br)ccc1-2` (racemic) registered a solubility at 24 h in [1] of 0.417 mM (≈ 190 µg/mL). Moreover, in the series on HEK293, the CC50 is more than 300 µM. This compound also yielded an Activity in series [2] of 61%. In series [8], this compound yielded an IC50 of 175 µM.

Broadly, the solubility is how much of the substance goes into solution per volume. Usually IC50 stands for the concentration at which inhibition is half-maximal. High values mean weaker potency, low ones greater potency.
